For assay [1], the species on record is Rattus norvegicus. Nature of the assay: Compound was evaluated in Vitro in glycogen induced peritoneal cells of rats(GPEC) for the inhibition of Prostaglandin E2 (PGE2) production at 0.1-10 uM. It counts as functional, cell-based. An outline of the steps: (§1)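 Glycogen-elicited rat peritoneal leukocytes in Ca²⁺/Mg²⁺-free HBSS (5 × 10⁶ cells/mL; 5 × 10⁵ cells per aliquot). Cells were preincubated 5 min at 37 °C with compound or vehicle (0.1% DMSO/0.1% BSA), then stimulated with A23187 (4 µM, 10 min, 37 °C). The reaction was stopped with BW755C (100 µM). Supernatant LTB₄, TXB₂ and PGE₂ were measured by RIA. Points were run in duplicate; IC₅₀ by probit.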

The species entered for assay [2] is Rattus norvegicus. Description: In vitro inhibition of Leukotriene B4 (LTB4) production in glycogen-induced peritoneal cells of rat. Format: functional, cell-based. In outline: as §1
The species named for assay [3] is Rattus norvegicus. Nature of the assay: In vitro inhibition of Thromboxane B2 (TXB2) production in glycogen-induced peritoneal cells of rat. Format: functional, cell-based. An outline of the steps: as §1
Assay [4] is filed under the species Rattus norvegicus. Nature of the assay: Compound was evaluated in Vitro in glycogen induced peritoneal cells of rats(GPEC) for the inhibition of Prostaglandin E2 (PGE2) production at 0.1-1 uM. Format: functional, cell-based. An outline of the steps:
as §1

Assay [5] is described as follows: in vitro activities of TXB2 in human platelets. It counts as functional. In outline: (§2)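 Washed human platelets in Tris-HCl-saline, pH 7.4, with 10 µM indomethacin (3 × 10⁸ cells/mL). Platelets were preincubated 5 min at 25 °C with compound or vehicle, then given PGH₂ (1 µg/mL, 3 min, 25 °C). The reaction was stopped with citrate/ethanol. Supernatant TXB₂ was measured by RIA. Duplicate points; IC₅₀ by probit.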

The species named for assay [6] is Homo sapiens. Description: In vitro inhibition of LTB4 production in human neutrophils. Format: functional. In outline:
(§3)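 Human blood neutrophils were isolated by dextran sedimentation and Percoll gradient and held in Ca²⁺/Mg²⁺-free HBSS (1 × 10⁶ cells/mL). Cells were preincubated 5 min at 37 °C with compound or vehicle (0.1% DMSO/0.1% BSA), then stimulated with A23187 (4 µM, 10 min). Supernatant LTB₄ was measured by RIA. Duplicate points; IC₅₀ by probit.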

The species entered for assay [7] is Rattus norvegicus. Nature of the assay: Compound was evaluated in Vitro in glycogen induced peritoneal cells of rats(GPEC) for the inhibition of Leukotriene B4 (LTB4) production. It counts as functional, cell-based. An outline of the steps:
as §1

Assay [8] is filed under the species Homo sapiens. Nature of the assay: In vitro inhibition of LTB4 production in human whole blood. It counts as functional. An outline of the steps: (§4)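 Fresh heparinized (10 U/mL) human volunteer blood, 0.4 mL aliquots. Blood was preincubated 5 min at 37 °C with compound or vehicle (0.1% DMSO/0.1% BSA), then challenged with A23187 (40 µM, 20 min, 37 °C). Plasma LTB₄ and TXB₂ were measured by RIA. Duplicate points; IC₅₀ by probit.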

The nature of assay [9]: in vitro activities of TXB2 in human whole blood. It counts as functional, tissue-based. In outline:
as §4

The species entered for assay [10] is Rattus norvegicus. Nature of the assay: Compound was evaluated in Vitro in glycogen induced peritoneal cells of rats(GPEC) for the inhibition of Prostaglandin E2 (PGE2) production at 0.1-100 uM. It counts as functional, cell-based. An outline of the steps: as §1
For assay [11], the species on record is Homo sapiens. Description: Inhibitory activity of the compound against leukotriene (LT) B4 production in human neutrophils. Format: functional. In outline: as §3
The species entered for assay [12] is Homo sapiens. Description: Inhibitory activity of the compound against leukotriene (LT) B4 production in human whole blood. Format: functional. An outline of the steps: as §4
Assay [13] is filed under the species Homo sapiens. Nature of the assay: Inhibitory activity of the compound against Thromboxane TXB2 production in human whole blood. It counts as functional. In outline: as §4
The species entered for assay [14] is Homo sapiens. Description: Inhibitory activity of the compound against Thromboxane TXB2 production in human blood platelets. It counts as functional. In outline:
as §2

IC50 data for 22 molecules are collected here from ChEMBL document CHEMBL1129263, “Structure-activity relationships of (E)-3-(1,4-benzoquinonyl)-2-[(3-pyridyl)-alkyl]-2-propenoic acid derivatives that inhibit both 5-lipoxygenase and thromboxane A2 synthetase” (J Med Chem, 1996).

By IC50 is commonly meant the midpoint of a concentration-inhibition curve. A high value points to weaker potency. Consider `CC1=C(/C=C(\CCCCCc2cccnc2)C(=O)O)C(=O)C(OCC2CCCCC2)=C(C)C1=O`, for which the IC50 in the assay filed under Rattus norvegicus [1] was more than 100 µM; in the assay listed under Rattus norvegicus [2], 0.27 µM; in the assay listed under Rattus norvegicus [3], less than 0.1 µM.

As for `COC1=C(C)C(=O)C(/C=C(\CCCc2cccnc2)C(=O)O)=C(C)C1=O`, the IC50 in the assay filed under Rattus norvegicus [1] was found to be 100 µM; in the assay filed under Rattus norvegicus [2], 3.2 µM; in the assay listed under Rattus norvegicus [3], 0.48 µM.

As for `CCOC1=C(C)C(=O)C(/C=C(\CCCCCc2cccnc2)C(=O)O)=C(C)C1=O`, the IC50 in the assay listed under Rattus norvegicus [2] is 4.4 µM; in the assay listed under Rattus norvegicus [4], 100 µM; in the assay listed under Rattus norvegicus [3], 0.32 µM.

Turning to `COC1=C(C)C(=O)C(/C=C(\CCCCCc2cccnc2)C(=O)O)=C(C)C1=O`, the IC50 in the assay listed under Rattus norvegicus [2] worked out at 0.82 µM; in assay [5] it was 0.39 µM; in the assay listed under Homo sapiens [6], 0.9 µM; in the assay listed under Rattus norvegicus [7] it was 820 µM; in the assay filed under Rattus norvegicus [3], 0.07 µM; in the assay listed under Homo sapiens [8], 5.8 µM. In assay [9], this molecule yielded an IC50 of 3.2 µM.

Take `CCOC1=C(C)C(=O)C(C)=C(/C=C(\CCCCCc2cccnc2)C(=O)O)C1=O`: the IC50 in the assay listed under Rattus norvegicus [2] came out at 0.84 µM; in the assay filed under Rattus norvegicus [10], 100 µM; in the assay filed under Rattus norvegicus [3], 0.12 µM.

On to `COC1=C(C)C(=O)C(/C=C(\CCCCc2cccnc2)C(=O)O)=C(C)C1=O`, for which the results for the IC50 in the assay filed under Rattus norvegicus [1], in the assay listed under Rattus norvegicus [2] and in the assay listed under Rattus norvegicus [3] were more than 100 µM, 1.4 µM and 0.09 µM, respectively.

On to `COC1=C(OC)C(=O)C(/C=C(\CCCCCc2cccnc2)C(=O)O)=C(C)C1=O`, for which the IC50 in the assay filed under Rattus norvegicus [1] is more than 100 µM; in the assay filed under Rattus norvegicus [2], 11.7 µM; in the assay listed under Rattus norvegicus [3], 0.41 µM.

With `COC1=C(C)C(=O)C(C)=C(/C=C(\CCCCCc2cccnc2)C(=O)O)C1=O`, the results for the IC50 in the assay listed under Rattus norvegicus [2], in the assay filed under Rattus norvegicus [10] and in the assay listed under Rattus norvegicus [3] were 0.54 µM, more than 100 µM and 0.18 µM, respectively.

In the case of `CCCCCCCOC1=C(C)C(=O)C(/C=C(\CCCCCc2cccnc2)C(=O)O)=C(C)C1=O`, the figures for the IC50 in the assay listed under Rattus norvegicus [2], in the assay listed under Rattus norvegicus [4] and in the assay listed under Rattus norvegicus [3] were 3.2 µM, more than 100 µM and 0.16 µM, respectively.

For `CCCCCCCOC1=C(C)C(=O)C(C)=C(/C=C(\CCCCCc2cccnc2)C(=O)O)C1=O`, the IC50 in the assay filed under Rattus norvegicus [2] was 0.27 µM; in the assay listed under Rattus norvegicus [3], less than 0.1 µM.

`CCCCOC1=C(C)C(=O)C(C)=C(/C=C(\CCCCCc2cccnc2)C(=O)O)C1=O`: the IC50 in the assay listed under Rattus norvegicus [2] was 1 µM; in the assay filed under Rattus norvegicus [4], 100 µM; in the assay listed under Rattus norvegicus [3], less than 0.1 µM.

For the molecule `COc1c(C)c(O)c(/C=C(\CCCCCc2cccnc2)C(=O)O)c(C)c1O`, the IC50 is 4.9 µM in the assay listed under Rattus norvegicus [2]; 1.9 µM in [5]; 1.9 µM in the assay listed under Homo sapiens [6]; 4900 µM in the assay filed under Rattus norvegicus [7]; 0.4 µM in the assay filed under Rattus norvegicus [3]; more than 100 µM in the assay listed under Homo sapiens [8]. In assay [9], this molecule gave an IC50 of 3 µM.

For `COC1=C(/C=C(\CCCCCc2cccnc2)C(=O)O)C(=O)C(C)=CC1=O`, the IC50 in the assay listed under Rattus norvegicus [2] stood at 0.75 µM; in the assay filed under Rattus norvegicus [3], 0.5 µM.

On to `COC1=C(/C=C(\CCCCCCc2cccnc2)C(=O)O)C(=O)C(C)=C(C)C1=O`, for which the IC50 in the assay filed under Rattus norvegicus [2] was 0.22 µM; in the assay filed under Rattus norvegicus [3], 0.42 µM.

As for `COC1=C(/C=C(\CCCCCc2cccnc2)C(=O)O)C(=O)C(C)=C(C)C1=O`, the values for the IC50 in the assay filed under Rattus norvegicus [2] and in the assay filed under Rattus norvegicus [3] were 0.17 µM and 0.11 µM, respectively.

For `CCCCOC1=C(C)C(=O)C(C)=C(/C=C(\CCCc2cccnc2)C(=O)O)C1=O`, the IC50 in the assay listed under Rattus norvegicus [2] turned out to be 1.8 µM; in the assay filed under Rattus norvegicus [3], 0.89 µM.

In the case of `COc1c(C)c(O)c(C)c(/C=C(\CCCCCc2cccnc2)C(=O)O)c1O`, the IC50 was more than 100 µM in the assay listed under Rattus norvegicus [1], more than 3 µM in the assay filed under Rattus norvegicus [2] and 1.5 µM in the assay listed under Rattus norvegicus [3].

Regarding `COC1=C(C)C(=O)C(C)=C(/C=C(\CCCCCCc2cccnc2)C(=O)O)C1=O`, the IC50 in the assay filed under Rattus norvegicus [2] is 0.18 µM; in the assay filed under Rattus norvegicus [4], 100 µM; in the assay listed under Rattus norvegicus [3], less than 0.1 µM.

Take `COc1c(O)c(C)c(C)c(O)c1/C=C(\CCCCCc1cccnc1)C(=O)O`: the IC50 in the assay listed under Rattus norvegicus [1] is more than 100 µM; in the assay listed under Rattus norvegicus [2], 2.1 µM; in the assay filed under Rattus norvegicus [3], 0.14 µM.

As to `COC1=C(C)C(=O)C(/C=C(\CCCCCCc2cccnc2)C(=O)O)=C(C)C1=O`, the IC50 in the assay filed under Rattus norvegicus [1] stood at 100 µM; in the assay filed under Rattus norvegicus [2], 0.59 µM; in the assay listed under Rattus norvegicus [3], 0.12 µM.

On to `O=C(O)/C=C/c1ccc(Cn2ccnc2)cc1` [OZAGREL], for which the IC50 in the assay listed under Homo sapiens [11] is more than 100 µM; in the assay filed under Homo sapiens [12], more than 100 µM; in the assay listed under Homo sapiens [13] it was less than 0.1 µM; in the assay filed under Homo sapiens [14], 1.9 µM.

With `CC(c1cc2ccccc2s1)N(O)C(N)=O` (centres undefined) [ZILEUTON], the IC50 was 1.3 µM in the assay listed under Homo sapiens [12] and more than 100 µM in the assay listed under Homo sapiens [13].
